Assay results pooled from the literature.
Target: Serine/threonine-protein kinase Sgk3 (SGK3, Homo sapiens, UniProt Q96BR1)
One construct used (Q96BR1 1-496): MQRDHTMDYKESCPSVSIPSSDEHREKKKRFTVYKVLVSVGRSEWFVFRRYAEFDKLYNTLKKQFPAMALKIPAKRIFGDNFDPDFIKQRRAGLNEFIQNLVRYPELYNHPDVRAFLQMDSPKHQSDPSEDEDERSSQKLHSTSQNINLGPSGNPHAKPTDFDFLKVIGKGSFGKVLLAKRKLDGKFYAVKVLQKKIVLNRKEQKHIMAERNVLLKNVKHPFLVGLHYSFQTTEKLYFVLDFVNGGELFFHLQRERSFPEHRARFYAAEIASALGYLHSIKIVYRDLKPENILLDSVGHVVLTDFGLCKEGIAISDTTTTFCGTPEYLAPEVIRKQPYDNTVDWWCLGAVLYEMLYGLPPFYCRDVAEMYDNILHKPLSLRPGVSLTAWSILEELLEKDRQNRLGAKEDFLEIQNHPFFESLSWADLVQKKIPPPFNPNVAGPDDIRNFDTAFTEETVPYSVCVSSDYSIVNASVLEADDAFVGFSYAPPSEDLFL

Structure (SMILES) | read-out | method | concentration | remaining binding
O=C(Nc1cnc(Oc2ccc(F)cc2)nc1)N1CCc2ncccc2[C@@H]1c1ccc(F)cc1 | cell-free assay | competition with immobilised ligand | 1 µM | 100%
C[C@@H](c1ccc(-n2cnc3c(N)ncnc32)cc1)N1CCc2nn(C)c(Cc3ccccc3)c2C1=O | binding | competition with immobilised ligand | 0.1 µM | 93%
COc1ncc2cc3ccccc3nc2c1C#N | cell-free assay | competition with immobilised ligand | 5 µM | 100%
COc1cccc(CNC(=O)c2nc3scc(COCc4ccc(C(=O)O)cc4)c3c(=O)[nH]2)c1 | cell-free assay | competition with immobilised ligand | 1 µM | 69.2%
O=C(NCCCN1CCOCC1)c1ccc(Nc2ncc(Cl)c(-c3ccc(Cl)s3)n2)cc1 | binding | competition with immobilised ligand | 1 µM | 45%
O=C(NCC1CCOCC1)c1n[nH]cc1NC(=O)c1c(F)cccc1F | binding | competition with immobilised ligand | 1 µM | 78%
FC(F)(F)Oc1cccc(-c2cnc3ccc(-c4ccncc4)nn23)c1 | binding | competition with immobilised ligand | 5 µM | 70%
C[C@H](c1cccc(C#N)c1)n1cc(Cl)cc(C(N)=O)c1=N | cell-free assay | competition with immobilised ligand | 1 µM | 80%
COc1cnc(Nc2cccc(S(N)(=O)=O)c2)nc1N1CCN(c2ccccc2)CC1 | binding | competition with immobilised ligand | 1 µM | 72%
Cc1cnn2ncc(-c3ccnc(N(C)C)n3)c2c1 | binding | – | 1 µM | 100%
Cc1cnc(Nc2ccc(C(=O)N3CCC(N4CCCC4)CC3)cc2)nc1-c1cc2ccccc2s1 | binding | competition with immobilised ligand | 1 µM | 7.3%
COc1ccnn2ncc(-c3ccnc(N(C)C)n3)c12 | binding | – | 1 µM | 95%
c1cncc(-c2cccc(Nc3nccc(NC4CCCCC4)n3)c2)c1 | binding | competition with immobilised ligand | 10 µM | 58%
CN(c1nccc(-c2cnn3ncccc23)n1)C1CC1 | binding | – | 1 µM | 99%
COCCOc1nc(-c2ccc(Cl)nc2)nc2c1CN(C(=O)c1ncn3ccccc13)CC2 | cell-free assay | competition with immobilised ligand | 0.1 µM | 100%
CC1CCCN1c1nccc(-c2cnn3ncccc23)n1 (stereo not drawn) | binding | – | 1 µM | 86%
CCC(=N\O)/C(C)=C/c1ccc(F)cc1 | cell-free assay | competition with immobilised ligand | 1 µM | 81%
CN(CCCC(F)(F)F)c1nccc(-c2cnn3ncccc23)n1 | binding | – | 1 µM | 97%
Cn1cc(Cl)c2c(Oc3c(F)cc(Nc4cc(Cl)nc(N)n4)cc3F)ccnc21 | cell-free assay | competition with immobilised ligand | 0.1 µM | 90%
N[C@H]1CCN(c2nccc(-c3cnn4ncccc34)n2)C1 | binding | – | 1 µM | 100%
O=C(c1ccc(Nc2ncc(Cl)c(-c3cc4ccccc4s3)n2)cc1)N1CCC(N2CCCC2)CC1 | binding | competition with immobilised ligand | 1 µM | 5.6%
